# ChEMBL document CHEMBL1147801, “NK1 antagonists based on seven membered lactam scaffolds” (Bioorg Med Chem Lett, 2006)
# Experiments:
# [1] = molecular target: Voltage-gated inwardly rectifying potassium channel KCNH2 (Homo sapiens, UniProt Q12809); assay: Displacement of labeled MK-499 from cloned hERG channel expressed in HEK cells; type: cell-based, HEK293
# [2] = molecular target: Substance-P receptor (Homo sapiens, UniProt P25103); assay: Displacement of [125I] labeled substance P from human cloned NK1 receptor expressed in CHO cells; type: cell-based
# In short: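 Radioligand displacement assay: [¹²⁵I]-labelled substance P bound to cloned human NK1 receptor expressed in CHO cells, measured as the concentration giving IC50; mean ± SD of three determinations.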
# [3] = test system: Gerbil, jird; assay: Inhibition of GR-73632-induced foot tapping in gerbil at 3 mg/kg, po after 1 hr; type: functional, Meriones; parameters: Activity: scale not given: the % may be the effect or the level left; settings: for ED50: Meriones, 1 h, read-out: ID50 (the source's name); for Activity: dose 3 mg/kg
# In short: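 Gerbils dosed orally 1 h before central challenge with the NK1 agonist GR73632, with foot-tapping scored. Plasma drug level at 1 h measured by LC–MS/MS after protein precipitation.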
# [4] = Clearance in rat; type: ADME, organism-based; settings: in vivo
# [5] = test system: Gerbil, jird; assay: Inhibition of GR-73632-induced foot tapping in po dosed gerbil after 1 hr; type: functional; settings: Meriones, read-out: ID50 (the source's name)
# In short: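 Gerbils dosed orally 1 h before central challenge with the NK1 agonist GR73632, with foot-tapping scored. […] Plasma drug level at 1 h measured by LC–MS/MS after protein precipitation.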
# [6] = Half life in rat; type: ADME, organism-based; settings: in vivo
# Chain of Voltage-gated inwardly rectifying potassium channel KCNH2 (Q12809 whole entry): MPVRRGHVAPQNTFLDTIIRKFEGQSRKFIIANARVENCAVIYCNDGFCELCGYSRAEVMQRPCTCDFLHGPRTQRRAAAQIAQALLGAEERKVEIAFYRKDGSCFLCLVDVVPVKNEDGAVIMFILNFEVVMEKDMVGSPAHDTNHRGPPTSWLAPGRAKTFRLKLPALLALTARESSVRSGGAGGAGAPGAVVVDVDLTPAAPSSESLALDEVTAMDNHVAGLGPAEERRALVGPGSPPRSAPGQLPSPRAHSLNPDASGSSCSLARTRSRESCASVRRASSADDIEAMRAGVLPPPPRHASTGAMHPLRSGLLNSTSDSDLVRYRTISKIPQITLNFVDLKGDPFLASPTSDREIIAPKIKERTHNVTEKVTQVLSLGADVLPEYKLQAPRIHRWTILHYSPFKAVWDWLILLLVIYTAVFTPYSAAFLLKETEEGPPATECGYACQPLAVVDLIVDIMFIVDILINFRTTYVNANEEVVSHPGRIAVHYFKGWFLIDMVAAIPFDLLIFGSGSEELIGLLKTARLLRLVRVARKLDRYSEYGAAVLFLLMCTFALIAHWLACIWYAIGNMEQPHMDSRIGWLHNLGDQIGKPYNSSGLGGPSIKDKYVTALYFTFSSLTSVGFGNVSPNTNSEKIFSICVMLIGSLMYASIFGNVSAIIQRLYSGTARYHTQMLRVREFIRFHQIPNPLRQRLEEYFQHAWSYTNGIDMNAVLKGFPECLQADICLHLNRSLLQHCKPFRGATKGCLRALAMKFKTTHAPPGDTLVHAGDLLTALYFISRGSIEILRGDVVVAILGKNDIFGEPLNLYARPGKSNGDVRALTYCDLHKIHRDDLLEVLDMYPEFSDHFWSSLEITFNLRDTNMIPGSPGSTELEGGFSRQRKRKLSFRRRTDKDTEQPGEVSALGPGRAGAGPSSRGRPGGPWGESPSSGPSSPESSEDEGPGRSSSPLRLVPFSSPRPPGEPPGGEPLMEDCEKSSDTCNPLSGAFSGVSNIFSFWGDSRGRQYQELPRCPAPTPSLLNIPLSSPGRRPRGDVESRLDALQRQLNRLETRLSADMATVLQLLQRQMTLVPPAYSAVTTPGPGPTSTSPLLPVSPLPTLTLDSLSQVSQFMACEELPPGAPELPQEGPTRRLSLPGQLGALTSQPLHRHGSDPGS
# Chain of Substance-P receptor (P25103 whole entry): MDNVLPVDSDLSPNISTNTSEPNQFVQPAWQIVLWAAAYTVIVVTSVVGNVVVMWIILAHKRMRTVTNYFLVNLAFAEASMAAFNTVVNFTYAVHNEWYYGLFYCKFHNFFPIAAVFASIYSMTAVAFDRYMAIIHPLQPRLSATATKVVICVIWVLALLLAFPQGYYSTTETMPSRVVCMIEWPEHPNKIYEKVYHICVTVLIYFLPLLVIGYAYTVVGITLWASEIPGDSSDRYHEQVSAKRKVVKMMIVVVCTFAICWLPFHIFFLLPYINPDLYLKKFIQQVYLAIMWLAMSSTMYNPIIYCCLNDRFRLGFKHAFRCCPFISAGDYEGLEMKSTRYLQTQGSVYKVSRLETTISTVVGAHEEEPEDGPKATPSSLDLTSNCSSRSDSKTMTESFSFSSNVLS
IC50 [2] [nM],Structure (SMILES),Ki [1] [nM],Activity [3] [%],further results
0.22,C[C@@H](O[C@H]1CCn2c(O)nnc2C[C@@H]1c1ccc(F)cc1)c1cc(C(F)(F)F)cc(C(F)(F)F)c1,> 9000,,ED50 [3]: 0.8 mg/kg
0.23,C[C@@H]1C[C@H](O[C@H](C)c2cc(C(F)(F)F)cc(C(F)(F)F)c2)[C@@H](c2ccc(F)cc2)CNC1=O,2400,,
0.64,C[C@@H](O[C@H]1CCNC(=O)C[C@@H]1c1ccc(F)cc1)c1cc(C(F)(F)F)cc(C(F)(F)F)c1,> 9000,0,
0.49,C[C@@H]1C[C@H](O[C@H](C)c2cc(C(F)(F)F)cc(C(F)(F)F)c2)[C@@H](c2ccc(F)cc2)CC(=O)N1C,> 9000,8,
0.12,C[C@@H](O[C@H]1CCC(=O)N(C)C[C@@H]1c1ccc(F)cc1)c1cc(C(F)(F)F)cc(C(F)(F)F)c1,,,ED50 [3]: 0.64 mg/kg
0.28,C[C@@H](O[C@H]1CCc2nccn2C[C@@H]1c1ccc(F)cc1)c1cc(C(F)(F)F)cc(C(F)(F)F)c1,,4,
0.53,C[C@@H](O[C@H]1CCN(C)C(=O)C[C@@H]1c1ccc(F)cc1)c1cc(C(F)(F)F)cc(C(F)(F)F)c1,> 9000,,
0.14,C[C@@H](O[C@H]1CCC(=O)NC[C@@H]1c1ccc(F)cc1)c1cc(C(F)(F)F)cc(C(F)(F)F)c1,> 9000,,clearance [4]: 33 mL/min/kg; ED50 [5]: 1.06 mg/kg; half-life [6]: 5.6 h

# More lines, now with the values behind:
Structure (SMILES),IC50 [2] [nM],Ki [1] [nM],Activity [3] [%],further results
C[C@@H](O[C@H]1CCC(=O)N(C)[C@@H](C)[C@@H]1c1ccc(F)cc1)c1cc(C(F)(F)F)cc(C(F)(F)F)c1,,6700,,
C[C@@H]1NC(=O)CC[C@H](O[C@H](C)c2cc(C(F)(F)F)cc(C(F)(F)F)c2)[C@H]1c1ccc(F)cc1,,> 9000,,
C[C@@H]1C[C@H](O[C@H](C)c2cc(C(F)(F)F)cc(C(F)(F)F)c2)[C@@H](c2ccc(F)cc2)CC(=O)N1,0.41,,64,
C[C@@H]1C[C@H](O[C@H](C)c2cc(C(F)(F)F)cc(C(F)(F)F)c2)[C@@H](c2ccc(F)cc2)CN(C)C1=O,,,5,
C[C@@H](O[C@H]1CCn2ccnc2C[C@@H]1c1ccc(F)cc1)c1cc(C(F)(F)F)cc(C(F)(F)F)c1,,1400,0,
